Some results are limits rather than exact numbers.

Drawing on ChEMBL document CHEMBL1136393, “4-(3,4-dihydro-1H-isoquinolin-2yl)-pyridines and 4-(3,4-dihydro-1H-isoquinolin-2-yl)-quinolines as potent NR1/2B subtype selective NMDA receptor antagonists” (Bioorg Med Chem Lett, 2003), this text covers Ki and ED50 for 20 compounds.

Assay [1] can be described thus: Inhibition of [3H]25-6981 binding to N-methyl-D-aspartate glutamate receptor 2B of rat brain.
Assay [2] deals with T1, Adrenergic receptor alpha-1 (Rattus norvegicus, UniProt P15823+P23944+P43140).
T1 sequence (P15823 whole entry): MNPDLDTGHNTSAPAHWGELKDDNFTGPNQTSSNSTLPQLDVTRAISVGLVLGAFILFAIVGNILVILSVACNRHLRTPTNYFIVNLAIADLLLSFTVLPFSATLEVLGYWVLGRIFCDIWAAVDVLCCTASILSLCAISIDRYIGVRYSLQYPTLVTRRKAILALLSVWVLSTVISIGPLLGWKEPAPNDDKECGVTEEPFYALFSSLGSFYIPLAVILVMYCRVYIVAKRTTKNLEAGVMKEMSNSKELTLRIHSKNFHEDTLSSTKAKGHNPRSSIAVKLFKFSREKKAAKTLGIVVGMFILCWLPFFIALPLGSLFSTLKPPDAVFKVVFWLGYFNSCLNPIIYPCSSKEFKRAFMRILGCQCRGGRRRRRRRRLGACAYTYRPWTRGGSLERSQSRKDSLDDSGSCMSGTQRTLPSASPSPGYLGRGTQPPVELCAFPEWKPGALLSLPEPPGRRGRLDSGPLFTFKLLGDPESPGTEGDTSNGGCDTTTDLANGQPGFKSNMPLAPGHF
T1 sequence (P23944 whole entry): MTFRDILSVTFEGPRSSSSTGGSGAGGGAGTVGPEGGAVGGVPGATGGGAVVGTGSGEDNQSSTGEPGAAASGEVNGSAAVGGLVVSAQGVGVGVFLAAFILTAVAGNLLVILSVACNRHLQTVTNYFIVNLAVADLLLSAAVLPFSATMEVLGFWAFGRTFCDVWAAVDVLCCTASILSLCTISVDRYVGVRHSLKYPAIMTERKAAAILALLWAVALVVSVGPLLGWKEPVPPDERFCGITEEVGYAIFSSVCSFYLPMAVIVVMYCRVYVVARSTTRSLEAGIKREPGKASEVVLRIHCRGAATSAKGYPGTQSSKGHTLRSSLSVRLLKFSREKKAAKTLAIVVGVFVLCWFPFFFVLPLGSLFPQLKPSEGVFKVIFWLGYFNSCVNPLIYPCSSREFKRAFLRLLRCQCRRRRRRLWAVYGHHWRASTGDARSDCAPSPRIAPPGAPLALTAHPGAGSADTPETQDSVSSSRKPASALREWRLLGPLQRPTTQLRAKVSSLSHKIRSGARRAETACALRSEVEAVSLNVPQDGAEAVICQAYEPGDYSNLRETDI
T1 sequence (P43140 whole entry): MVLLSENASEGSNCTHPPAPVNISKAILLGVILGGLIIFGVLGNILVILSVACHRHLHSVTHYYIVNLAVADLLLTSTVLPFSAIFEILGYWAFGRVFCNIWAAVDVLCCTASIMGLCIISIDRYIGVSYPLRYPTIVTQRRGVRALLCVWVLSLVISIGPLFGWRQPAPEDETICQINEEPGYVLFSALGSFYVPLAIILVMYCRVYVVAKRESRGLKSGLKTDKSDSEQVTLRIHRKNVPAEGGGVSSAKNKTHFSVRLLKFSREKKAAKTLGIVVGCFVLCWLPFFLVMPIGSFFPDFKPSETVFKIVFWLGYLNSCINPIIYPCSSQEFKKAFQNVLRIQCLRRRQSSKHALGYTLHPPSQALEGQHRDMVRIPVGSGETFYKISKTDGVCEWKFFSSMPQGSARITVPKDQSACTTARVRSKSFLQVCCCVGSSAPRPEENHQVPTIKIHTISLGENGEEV
The assay can be described thus: Binding affinity towards alpha receptor in rat brain using [3H]prazosin as radioligand. It counts as tissue-based.

Assay [3] can be described thus: Binding affinity towards N-methyl-D-aspartate (NMDA) receptor in rat brain using [3H]-25-6981 as radioligand. It counts as tissue-based.
Assay [4] addresses T2, Muscarinic acetylcholine receptor M1 (Rattus norvegicus, UniProt P08482).
T2 sequence (P08482 whole entry): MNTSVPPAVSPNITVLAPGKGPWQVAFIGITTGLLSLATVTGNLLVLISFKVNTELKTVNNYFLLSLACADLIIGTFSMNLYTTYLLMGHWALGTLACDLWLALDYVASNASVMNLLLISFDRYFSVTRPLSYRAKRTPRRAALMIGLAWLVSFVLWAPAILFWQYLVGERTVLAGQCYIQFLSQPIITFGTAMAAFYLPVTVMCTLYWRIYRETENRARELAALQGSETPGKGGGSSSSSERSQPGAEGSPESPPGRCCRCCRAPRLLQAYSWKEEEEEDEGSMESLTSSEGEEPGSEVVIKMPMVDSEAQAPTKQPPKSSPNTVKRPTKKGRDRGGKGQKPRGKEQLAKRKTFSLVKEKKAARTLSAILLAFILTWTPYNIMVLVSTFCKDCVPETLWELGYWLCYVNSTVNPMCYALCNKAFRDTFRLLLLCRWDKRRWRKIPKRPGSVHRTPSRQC
The assay can be described thus: Binding affinity towards Muscarinic acetylcholine receptor M1 in […] using [3H]pirenzepine as radioligand.

Another assay relates to Mus musculus. The assay can be described thus: In vivo effective dose in mice after intraperitoneal administration using standard sound induced seizures assay. It counts as functional. The following applies: ip. Put shortly: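 DBA/2 mice; compound given intraperitoneally 30 min before sound-induced seizure testing; ED50 in mg/kg.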
Assay [5] has as its target T1, Adrenergic receptor alpha-1. The assay can be described thus: Binding affinity towards Alpha-1 adrenergic receptor in rat brain using [3H]prazosin. It counts as tissue-based.
For assay [6], the target named is T2, Muscarinic acetylcholine receptor M1. The assay can be described thus: Binding affinity towards muscarinic acetylcholine receptor M1 in […] using [3H]pirenzepine as radioligand.

Consider `Cc1cc(N2CCc3ccccc3C2)c2ccccc2n1`, for which, in assay [1], the affinity corresponds to a Ki of 0.075 µM.

Take `Cc1cc(N2CCc3ccccc3C2)cc(NC(=O)CO)n1`: the results for the inhibition constant (Ki) in assay [2], in assay [3] and in assay [4] were 20 µM, 0.015 µM and 60 µM, respectively.

Regarding `OCCNc1ccnc(N2CCc3ccccc3C2)c1`, in the assay with Mus musculus, the 50% effective dose (ED50) amounted to 13 mg/kg. The Ki in assay [1] amounted to 0.002 µM; in assay [5], 2.3 µM.

Take `Nc1cc(N2CCc3ccccc3C2)ccn1`: the Ki was determined as 2.1 µM in assay [2], 0.002 µM in assay [3] and 0.4 µM in assay [4].

As for `Nc1cc(N2CCc3ccccc3C2)c2ccccc2n1`, the Ki in assay [2] is 0.12 µM; in assay [3] it was 0.019 µM.

For `Cc1cc(N2CCc3ccccc3C2)cc(NCCO)n1`, the figures for the Ki in assay [2], in assay [3] and in assay [4] were 3.5 µM, 0.002 µM and 6.8 µM, respectively. In the assay on Mus musculus, the ED50 was found to be 18 mg/kg.

The compound `Clc1ccc2c(c1)CCN(c1ccncc1)C2` gave a Ki in assay [1] of 0.23 µM.

On to `CCOC(=O)C(=O)Nc1cc(N2CCc3ccccc3C2)cc(C)n1`, for which the Ki was found to be 12 µM in assay [2], 0.008 µM in assay [3] and 11 µM in assay [4].

Consider `CC1CN(c2ccncc2)Cc2ccccc21` (stereo not given), for which the Ki is 0.9 µM in assay [6], 0.025 µM in assay [1] and 2.2 µM in assay [5].

Regarding `COc1cc2c(cc1OC)CN(c1ccncc1)CC2`, in assay [1], the Ki was 28 µM.

Take `Clc1cccc2c1CN(c1ccncc1)CC2`: the Ki in assay [6] was found to be 0.65 µM; in assay [1], 0.026 µM; in assay [5], 3.8 µM.

As for `Clc1ccc2c(c1)CN(c1ccncc1)CC2`, the Ki was 1 µM in assay [6], 0.037 µM in assay [1] and 1.3 µM in assay [5].

As for `Cc1cc(N2CCc3ccccc3C2)cc(N)n1`, the results for the inhibition constant Ki in assay [2], in assay [3] and in assay [4] were 1.5 µM, 0.004 µM and 2.6 µM, respectively.

In the assay with Mus musculus, `Clc1cccc2c1CCN(c1ccncc1)C2` yielded an ED50 of 2 mg/kg. Further, the results for the inhibitory constant (Ki) in assay [6], in assay [1] and in assay [5] were 0.66 µM, 0.008 µM and 1.5 µM, respectively.

With `Cc1cc(N2CCc3ccccc3C2)ccn1`, the Ki came out at 5.7 µM in assay [2] and 0.008 µM in assay [3].

Turning to `OCCNc1cc(N2CCc3ccccc3C2)c2ccccc2n1`, the Ki in assay [2] was 1.7 µM; in assay [3] it was 0.022 µM; in assay [4] it was 6.7 µM.

In turn, `c1ccc2c(c1)CCN(c1ccnc3ccccc13)C2` registered an ED50 in the assay on Mus musculus of 25 mg/kg. Moreover, the results for the Ki in assay [6], in assay [1] and in assay [5] were 2.6 µM, 0.029 µM and 3.2 µM, respectively.

In the assay on Mus musculus, `OCCNc1cc(N2CCc3ccccc3C2)nc2ccccc12` had an ED50 below 12 mg/kg. Also, the Ki in assay [1] was 0.0035 µM; in assay [5] it was 0.43 µM.

As for `c1ccc2c(c1)CCN(c1ccncc1)C2`, in the assay on Mus musculus, the 50% effect level (ED50) was put at a dose of 3 mg/kg. Also, the figures for the inhibitory constant (Ki) in assay [6], in assay [1] and in assay [5] were 0.72 µM, 0.008 µM and 5.8 µM, respectively.

In the case of `C[C@@H]([C@H](O)c1ccc(O)cc1)N1CCC(Cc2ccccc2)CC1` [(R,S)-IFENPRODIL], the 50% effect level with Mus musculus (ED50) was put at a dose of 16 mg/kg. The compound also registered a Ki in assay [5] of 0.012 µM.
